Most compounds without a hit are left out; they make up all but 1.8% or so of the library.
M4 PAM – human M4 muscarinic receptor positive allosteric modulators, primary screen, CHO-K1 cells, Fluo-8 calcium fluorescence | 360,000 compounds, 0.4% hits | CHO-K1 hM4/Gqi5, ACh EC20; 0% = ACh EC20, 100% = maximal ACh | AID 624126, 2012 | activation, % at 3 µM;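 active = activation above its plate's cutoff, the mean activation of sample wells plus 3 SD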
M4 ag – human M4 muscarinic receptor agonists, primary screen, CHO-K1 cells, Fluo-8 calcium fluorescence; Muscarinic acetylcholine receptor M4 (Homo sapiens), P08173; CHO-K1 hM4/Gqi5; vehicle 0%, full acetylcholine response 100%; activation, % at 3 µM; 360,000 compounds, 0.14% hits; AID 624127, 2012;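 active = activation above the run mean over all test wells plus 3 SD, cut at about 32% in these data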;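 also: peak over basal fluorescence ratio per well then scaled between controls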
CHRM5 antagonist – human M5 muscarinic receptor antagonists, primary screen, CHO cells, Fluo-8 calcium fluorescence | CHO-hM5 cells, ACh EC80 | Muscarinic acetylcholine receptor M5 (Homo sapiens), P08912 | inhibition, % at 3 µM | AID 624040, 2012 | 360,000 compounds, 0.59% hits;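 active = inhibition above a per-plate cutoff, the mean of that plate's test compounds plus 3 SD, cut at about 27% in these data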
Target sequence (P08912 whole entry, looked up): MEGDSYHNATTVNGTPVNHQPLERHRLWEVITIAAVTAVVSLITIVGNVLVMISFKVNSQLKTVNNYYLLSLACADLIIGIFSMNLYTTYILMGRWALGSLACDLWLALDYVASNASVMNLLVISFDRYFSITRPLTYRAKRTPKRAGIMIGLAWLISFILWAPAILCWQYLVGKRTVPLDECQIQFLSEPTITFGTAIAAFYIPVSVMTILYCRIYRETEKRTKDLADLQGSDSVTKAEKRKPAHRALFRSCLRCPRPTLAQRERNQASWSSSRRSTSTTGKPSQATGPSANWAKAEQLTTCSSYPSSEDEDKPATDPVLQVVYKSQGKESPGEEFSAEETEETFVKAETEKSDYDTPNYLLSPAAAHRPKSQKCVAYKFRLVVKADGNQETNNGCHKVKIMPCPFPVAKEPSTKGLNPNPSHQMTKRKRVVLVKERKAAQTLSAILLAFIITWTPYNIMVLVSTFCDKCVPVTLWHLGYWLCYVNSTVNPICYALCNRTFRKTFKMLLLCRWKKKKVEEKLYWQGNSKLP
CHRM4 antagonist – human M4 muscarinic receptor antagonists, primary screen, CHO cells, Fluo-8 calcium fluorescence. CHO-hM4 cells, ACh EC80. inhibition, % at 3 µM. 360,000 compounds, 0.73% hits. AID 624125, 2012;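 active = inhibition above its plate's cutoff, the mean inhibition of sample wells plus 3 SD, cut at about 27% in these data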
M5 PAM – human M5 muscarinic receptor positive allosteric modulators, primary screen, CHO-K1 cells, Fluo-8 calcium fluorescence; activation, % at 3 µM; Muscarinic acetylcholine receptor M5 (Homo sapiens), P08912; CHO-K1 hM5, ACh EC20 PAM; 0% = ACh EC20, 100% = ACh EC100; AID 624038, 2012; 360,000 compounds, 0.3% hits;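 active = activation above the run cutoff, the mean activation of all test compounds plus 3 SD, cut at about 18% in these data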
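System: CHO-K1 cell line with stable human muscarinic M5 receptor expression | Also added: EC20 acetylcholine as agonist stimulus | Compound: One concentration, 3 µM final (nominal) | Timing: Fluo-8 loading 80 min at 37 °C plus 30 min room temperature | Measured by: Fluo-8 calcium dye fluorescence, kinetic read | Read-out basis: % activation, ACh-normalized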
M5 ag – human M5 muscarinic receptor agonists, primary screen, CHO-K1 cells, Fluo-8 calcium fluorescence; CHO-K1 hM5 cells; 0% DMSO wells, 100% maximal acetylcholine response; activation, % at 3 µM; Muscarinic acetylcholine receptor M5 (Homo sapiens), P08912; 360,000 compounds, 0.19% hits;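 active = activation above the run's mean over test compounds plus 3 SD, cut at about 23% in these data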;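 also: signal is peak over basal fluorescence ratio across the kinetic read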
Large screens that a line does not name were inactive.

CC(C)(C)n1nnnc1C(c1cccs1)N1CCN(Cc2ccccc2)CC1 (configuration not stated)	none
C=CCNC(=O)Nc1ccc(Cl)cn1	M4 PAM 20.8
CCC1(c2ccc(F)cc2)NC(=O)N(CC(=O)Nc2ccccc2Cl)C1=O (configuration not stated)	M5 ag 33
O/N=C/c1cccc[n+]1CCCCCC[n+]1ccccc1/C=N/O	none
O=C1CC(c2ccc(F)cc2)Sc2ccccc2N1 (configuration not stated)	none
C=CCN1C(=O)C2(OCCCO2)c2cc(C)ccc21	M5 PAM 20.1
CNc1ncnc2c1ncn2[C@H]1CN(Cc2ccc3c(c2)OCO3)C[C@@H](CO)O1	none
CCC(=O)N1CCc2cc(S(=O)(=O)NCCN3CCCCC3CC)ccc21 (configuration not stated)	M5 PAM 24
Cc1c(Br)c([N+](=O)[O-])nn1CC(=O)N1CCc2ccccc21	none
O=C1NC(=S)S/C1=C\C=C\c1ccc([N+](=O)[O-])o1	CHRM5 antagonist 48.0, CHRM4 antagonist 68.2, M5 ag 25.5
Cc1[nH]c2ccccc2c1C(=O)CSc1nc2ccccc2c(=O)n1CCCN1CCOCC1	CHRM4 antagonist 27
CCN(Cc1ccc(OC)c(F)c1)C(C)C(=O)Nc1ccc(S(=O)(=O)N2CCCC2)cc1 (configuration not stated)	none
CC1C(=O)N(Cc2cn(CCC3OCCCO3)nn2)CCS(=O)(=O)N1Cc1ccc(-c2ccc(Cl)c(Cl)c2)cc1 (configuration not stated)	CHRM5 antagonist 35.9, CHRM4 antagonist 39.9
Cc1ccc2oc(C(=O)Nc3ccc(S(=O)(=O)Nc4onc(C)c4C)cc3)c(C)c2c1	M5 PAM 47.6
Cc1ccc2c(Cl)cc(Cl)c(OCC(=O)NC3CCS(=O)(=O)C3)c2n1 (configuration not stated)	none
Cc1c(-n2cc(C(=O)c3cc(F)ccc3O)cc(C#N)c2=O)c(=O)n(-c2ccccc2)n1C	none
Cc1ccc(S(=O)(=O)c2nnn3c2nc(NCCCN2CCCC2=O)c2ccccc23)cc1C	none
O=S1(=O)CC(N2CCCCC2)CN1Cc1cn(Cc2ccc(C(F)(F)F)cc2)nn1 (configuration not stated)	none
CC1CCN(S(=O)(=O)c2cc(C(=O)N3CCN(c4ccccc4)CC3)ccc2Br)CC1	none
N/C(=N\NC(=O)c1cccc(F)c1)c1cc2ccccc2oc1=O	M4 PAM 28.3
OCC1(Cc2ccccc2)CCN(Cc2ccc(-c3ccco3)cc2)CC1	CHRM4 antagonist 30.1
COc1ccc(C2C3=C(Nc4ncnn42)c2ccccc2CCC3)cc1 (configuration not stated)	none
CC(C)CNc1ncnc2c1ncn2[C@H]1CN(Cc2ccc(-c3ccccc3)cc2)C[C@@H](CO)O1	none
Cc1ccc(NC(=O)CS(=O)CC(=O)N(C(C)C(=O)NC2CCCCC2)C(C)(C)C)cc1 (configuration not stated)	CHRM5 antagonist 27.5
Cn1c(=O)c2[nH]c(CCCCc3nc4ccccc4[nH]3)nc2n(C)c1=O	none
O=C(OCCC12CC3CC(CC(C3)C1)C2)c1ccc(NCc2cc(O)ccc2O)cc1	M5 PAM 26.8
O=C(Nc1cc(S(=O)(=O)N2CCOCC2)ccc1O)c1ccc(NS(=O)(=O)c2ccc(Cl)s2)cc1	none
CC(C)c1ccc(NS(=O)(=O)c2ccc(N3C(=O)CCC3=O)cc2)cc1	CHRM5 antagonist 27.1
O=C1NC[C@@H](CCCCN2C[C@H](Cc3ccc(O)cc3)N(Cc3ccccc3)C(=O)C2=O)N(CC2CCCCC2)C1=O	none
O=C(CS(=O)(=O)c1ccccc1)Nc1ccc(Br)cn1	M5 PAM 20
NC(=O)c1ccsc1NC(=O)COC(=O)/C=C/c1ccc([N+](=O)[O-])cc1	none
O=C(C(=O)N1CCN(c2ccccc2)CC1)c1cccc(Br)c1	CHRM4 antagonist 30.4
Cc1noc(C)c1C(=O)N1CCC1(C)C(=O)NS(=O)(=O)c1cccc(F)c1 (configuration not stated)	none
CN1CCN(C2=Nc3ccccc3Oc3ccc(Cl)cc32)CC1	CHRM5 antagonist 71.8, CHRM4 antagonist 37.4
Cc1csc(-c2ccc3cc(Cl)cc(Cl)c3n2)n1	M4 PAM 20.9
O=C(Nc1ccc(F)cc1)c1cc2cc(Cl)ccc2[nH]1	CHRM5 antagonist 31
COc1ccc(/C=C/C(=O)OCC(=O)Nc2cccc(C(C)=O)c2)cc1	none
O=C(C1CCN(c2ccc(N3CCOCC3)nn2)CC1)N1CCc2ccccc2C1	CHRM4 antagonist 46
CC1=NN(c2ccccc2)C(c2ccco2)C1 (configuration not stated)	none
CC(=O)NCCNc1nc(NCc2cccs2)nc2ccsc12	none
CCCn1c(SCC(=O)Nc2cccc(S(=O)(=O)NC3=NCCCCC3)c2)nc2ccccc2c1=O	M5 PAM 23.7
CCCCCNC(=O)C(c1ccncc1)n1c(=O)c(-c2cc3ccccc3[nH]2)nc2ccccc21 (configuration not stated)	none
CCC(C)[C@H](NC(=O)N1CC(=O)Nc2ccccc21)C(=O)N1CCC[C@H]1C(=O)O (some centres not stated)	CHRM4 antagonist 101
Cc1ccc(C2(C)NC(=O)N(CC(=O)N3CCc4ccccc43)C2=O)cc1 (configuration not stated)	none
COC(=O)C1=C(C)NC2=C(C(=O)C(C(=O)OC)C(c3ccc(OC)cc3)C2)C1c1ccccn1 (configuration not stated)	M5 PAM 37.4
Cc1ccc(-n2nc3c(n2)/C(=N/O)CC/C3=N\O)cc1	M5 PAM 34.5
COc1ccc2nc(C(c3ccc(C)cc3)n3c(-c4ccccc4Br)nc4ccccc43)[nH]c2c1 (configuration not stated)	none
CC(=O)NCCNC(=O)c1ccc(CSc2nc3ccccc3s2)cc1	CHRM4 antagonist 39
CC(=O)C[C@@H](O)CC(=O)[C@@H]1OC(=O)CC/C=C\Cc2ccccc21	M4 PAM 25.8
